Marks after values point to notes of the source that are not given here.
How the values were obtained:
4T1-526 mammary tumors = test: 4T1-526 mammary fat pad tumor growth; format: in vivo, BALB/c mice
[1] = tested on: MDA-MB-231, 4T1, MRC-5 cells; test: Western blot of c-MYC, cyclin D1 and PARP; format: cell-based; conditions: MDA-MB-231 or 4T1 cancer cells; MG-002, CR-1-31B 100 nM, DXR 0.5 µg/mL; 24 h
eIF4A1 [2] = molecular target: T1, eIF4A1 (Homo sapiens, UniProt P60842); format: binding; conditions: for RNA template selectivity of compound-induced eIF4A1 clamping: 10 µM, poly (AG)8 vs poly (UC)8 RNA
Outline: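 Clamping: 1 mM AMPPNP, ΔmP versus DMSO, n = 3 ±SD. Dissociation: complexes with 1 mM ATP, 30 min RT dark, then 1,000-fold excess unlabeled poly(AG)8, polarization over time; one-phase-decay half-life, 95% CI errors.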

eIF4A1 [3] = molecular target: T1, eIF4A1; test: Differential scanning fluorimetry of eIF4A1; format: binding; conditions: eIF4A1 8 µM, compound 15 µM, 15 µM poly (AG)8, 1 mM AMPPNP
Outline: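 His6-eIF4A1 (E. coli BL21(DE3), Ni-NTA then Q-Sepharose) at 8 µM with 15 µM test compound or DMSO. Heated 37 to 75 °C at 1 °C/min; ΔT50 from the unfolding midpoint; n = 3 ±SD.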

[4] = Plasma protein binding, human; format: in vitro ADME
[5] = tested on: mRNA translation in 4T1-526 cells; test: Puromycin incorporation in 4T1-526 cells; format: cell-based; conditions: read-out: IC50 for inhibition of mRNA translation
[6] = tested on: cap-dependent (FLuc) translation; test: In vitro translation in Krebs-2 extracts with bicistronic reporter mRNA; format: biochemical; conditions: read-out: IC50 toward inhibition of FLuc synthesis from (CAG)-FF/HCV-IRES/Ren mRNA, n = 2 ±SD
[7] = Plasma protein binding, mouse; format: in vitro ADME
[8] = delivered IV 1 mg/kg; cited from earlier work
4T1-526 cells = test: Cell death of 4T1-526 cells; format: cell-based; conditions: 72h exposure at IC50 doses

T1 sequence (P60842 whole entry): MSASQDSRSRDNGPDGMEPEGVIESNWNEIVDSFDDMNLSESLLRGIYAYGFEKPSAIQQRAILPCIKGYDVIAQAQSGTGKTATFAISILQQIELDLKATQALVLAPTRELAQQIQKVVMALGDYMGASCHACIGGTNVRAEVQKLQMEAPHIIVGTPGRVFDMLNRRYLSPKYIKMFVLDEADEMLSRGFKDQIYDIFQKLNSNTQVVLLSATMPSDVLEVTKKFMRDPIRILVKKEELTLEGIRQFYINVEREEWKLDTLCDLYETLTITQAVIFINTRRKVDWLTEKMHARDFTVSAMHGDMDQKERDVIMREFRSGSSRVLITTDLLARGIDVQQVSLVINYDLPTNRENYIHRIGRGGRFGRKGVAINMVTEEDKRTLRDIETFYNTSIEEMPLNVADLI

Compound | primary tumor response, monotherapy versus combination (4T1-526 mammary tumors; 0.5 mg/kg MG-002 PO, 2.5 mg/kg DXR IP, every 3 d) | cleavage of PARP [1] | RNA template selectivity of compound-induced eIF4A1 clamping (eIF4A1 [2]) | transition midpoint temperature shift (ΔT50) (eIF4A1 [3]) [°C] | tumor growth after intraperitoneal or intravenous delivery (4T1-526 mammary tumors; intraperitoneal or intravenous delivery) | Plasma protein binding (% bound) Human [4] [% bound] | IC50 [5] [nM] | IC50 [6] [nM] | Plasma protein binding (% bound) Mouse [7] [% bound] | half-life of complexes, fold less than those formed with MG-002 (eIF4A1 [2]; poly (AG) RNA) | T1/2 (h) [8] | cell death (4T1-526 cells)
COc1cccc2c1C(=O)c1c(O)c3c(c(O)c1C2=O)C[C@@](O)(C(=O)CO)C[C@@H]3O[C@H]1C[C@H](N)[C@H](O)[C@H](C)O1 [DXR, doxorubicin] | equally responsive | cleavage of PARP was observed | – | – | – | – | – | – | – | – | – | –
CC(/C=C/C(C)=C/[C@@H]1Cc2nc(cs2)[C@@H](C)C[C@@H](N)CC(=O)O[C@@H](C)C/C(C)=C/C=C\C(=O)O1)=C\CN(C)C [PatA, pateamine A] | – | – | stabilized binding of eIF4A1 to both polypurine and polypyrimidine RNA templates | 10 | – | – | – | – | – | – | – | –
COc1cc2c(c(OC)n1)[C@]1(O)[C@H](O)[C@H](CN(C)C)[C@@H](c3ccccc3)[C@]1(c1ccc(C#N)cc1)O2 [eFT226] | – | – | discriminated between poly (AG)8 and poly (UC)8 RNA templates | 7 | similarly delayed tumor growth | 79.4 ± 0.3 | ~8 | 813 ± 91 | 73.4 ± 1.1 | approximately 2.5 fold | 10.9^§ h | Significant cell death
